A selection: hits, their analogues and other compounds. The true share with any hit is near 7.2%.
M1 antag – antagonists of rat M1 muscarinic receptor | P08482 | CHO-M1 cells, Fluo-4 calcium, ACh EC80 antagonist mode; active compounds read low | B-score at 10 µM | actives 3.4% (n = 64,000) | AID 628;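 active = calcium fluorescence response, raw or row-and-column corrected B-score, differing from the plate sample mean either way at a set confidence level, mostly lower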
DAT uptake mod – changed human dopamine transporter uptake under cocaine IC80 | actives 1.3% (n = 110,000) | B-score at 10 µM | LLC-PK1 hDAT cells, [14C]-dopamine uptake with cocaine IC80; actives deviate in either direction | Q01959;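 active = Z score or B-score, a plate-position-corrected score, falls beyond the plate's 99.7% confidence bounds, in either direction; inactive = both scores lie inside the 99.7% bounds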
BAP1 inh – blocks human BAP1 ubiquitin-AMC hydrolysis; recombinant BAP1, Ub-AMC hydrolysis fluorescence kinetic; active compounds read low; calls only at 20 µM; actives 0.48% (n = 72,000); AID 436;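 active = activity remaining at or below 50% of control, provided the compound also passes the data quality filters; inactive = the rest, including low values that fail the filters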
Target sequence (Q92560 whole entry, looked up): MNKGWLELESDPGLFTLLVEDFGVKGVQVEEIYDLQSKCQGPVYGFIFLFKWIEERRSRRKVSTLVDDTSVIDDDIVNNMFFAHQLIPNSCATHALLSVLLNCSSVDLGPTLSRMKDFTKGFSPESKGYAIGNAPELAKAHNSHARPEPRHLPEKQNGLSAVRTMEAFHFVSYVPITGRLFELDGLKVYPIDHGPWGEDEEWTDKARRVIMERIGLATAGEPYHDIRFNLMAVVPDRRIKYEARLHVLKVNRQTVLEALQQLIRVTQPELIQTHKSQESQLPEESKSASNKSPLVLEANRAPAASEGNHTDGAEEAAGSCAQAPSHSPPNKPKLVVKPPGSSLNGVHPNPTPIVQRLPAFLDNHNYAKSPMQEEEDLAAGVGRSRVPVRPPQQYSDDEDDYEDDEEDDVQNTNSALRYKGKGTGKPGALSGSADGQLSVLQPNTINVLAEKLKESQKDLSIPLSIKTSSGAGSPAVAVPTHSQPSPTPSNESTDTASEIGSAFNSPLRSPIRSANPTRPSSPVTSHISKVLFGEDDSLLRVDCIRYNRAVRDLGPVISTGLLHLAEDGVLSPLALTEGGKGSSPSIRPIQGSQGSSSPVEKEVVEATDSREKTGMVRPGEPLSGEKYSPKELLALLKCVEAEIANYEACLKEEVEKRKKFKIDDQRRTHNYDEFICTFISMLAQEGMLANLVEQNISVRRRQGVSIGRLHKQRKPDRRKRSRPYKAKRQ
HEK293 NFkB inh – lowers PMA/ionomycin-induced NF-kB signal in HEK293 cells | actives 0.21% (n = 62,000) | inhibition, % at 3 µM | HEK-293 NF-kB luciferase reporter, luminescence;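 active = inhibition above the mean of all tested compounds plus 3 SD, cut at about 40% in these data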
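Timing: 1 h pretreatment, 16 h stimulation, 37 °C; system: HEK-293 cells with stable firefly luciferase reporter driven by four HIV NF-kB elements; doses: 3 µM once, 0.30% DMSO; measured by: luciferase luminescence; control set: DMSO and 10 µM reference inhibitor; repeats: single test; reagent: PMA plus ionomycin mix as NF-kB-activating stimulus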
M1 agonist – activates the M1 muscarinic receptor | CHO-M1 cells, Fluo-4 calcium fluorescence, agonist mode; active compounds read high | B-score at 10 µM | actives 3% (n = 64,000) | AID 626;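 active = fluorescence rise, raw or as B-score row- and column-corrected plate score, outside the 99.7% band of its plate's samples, either direction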
D1 allo mod – allosterically modulates the human D1 dopamine receptor. P21728. HEK293 D1, CRE-luciferase, dopamine EC30 potentiation; actives deviate in either direction. B-score at 10 µM. actives 5.9% (n = 58,000). AID 641;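 active = luminescence count or its row- and column-corrected plate score outside the 99.7% band of the plate's sample wells, on either side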
M1 antag conf – M1 muscarinic receptor (rat) antagonism, confirmed | calcium response (max-min fluorescence) at 10 µM | shares compounds with M1 antag | actives 43% (n = 1,700) | AID 677 | CHO-M1 cells, Fluo-4 calcium, ACh EC80 antagonism; active compounds read low;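 active = calcium response below the same-plate mean of wells given acetylcholine alone at its 80%-effect dose, minus 3 SD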
mGluR4 antag – acts on human mGluR4 in M1 antagonist selectivity test; shares compounds with M1 antag; CHO-mGluR4 calcium flux, Fluo-4 fluorescence, glutamate EC80; active compounds read low; fluorescence response (max-min) at 10 µM; actives 0.9% (n = 1,700); AID 678;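 active = fluorescence response below the plate's average for near-maximal glutamate wells, less 3 SD of those wells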;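 also: raw unnormalized fluorescence span taken in the window right after glutamate addition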
A number is an active result.

What do the screens show for `COc1ccc(C(=O)Nc2cc3nn(-c4ccccc4)nc3cc2C)cc1[N+](=O)[O-]`?
BAP1 inh: inactive

Results for O=C(c1ccccc1)c1ccc(OCC(O)CN2CCCCC2)cc1 (centres undefined) ?
M1 antag: -2.21; DAT uptake mod: inactive; BAP1 inh: inactive; HEK293 NFkB inh: inactive; M1 agonist: inactive; D1 allo mod: inactive; M1 antag conf: 381; mGluR4 antag: inactive

What do the screens show for `Cc1cccc(Cn2c(N3CCCCC3C)nc3c2c(=O)[nH]c(=O)n3C)c1` (centres undefined)?
M1 antag: -4.2; DAT uptake mod: inactive; BAP1 inh: inactive; HEK293 NFkB inh: inactive; M1 agonist: inactive; M1 antag conf: 90.3; mGluR4 antag: inactive

What do the screens show for `COC(=O)N1CC(c2ccccc2)CC1=O` (centres undefined)?
M1 antag: -2.26; DAT uptake mod: inactive; BAP1 inh: inactive; HEK293 NFkB inh: inactive; M1 agonist: inactive; D1 allo mod: inactive; M1 antag conf: inactive; mGluR4 antag: inactive

Results for O=C(c1ccc(CSCc2ccccc2F)o1)N1CCN(c2ccc(N3CCOCC3)nn2)CC1 ?
M1 antag: -1.7; DAT uptake mod: 3.4; BAP1 inh: inactive; HEK293 NFkB inh: inactive; M1 agonist: inactive; D1 allo mod: inactive; M1 antag conf: 498; mGluR4 antag: inactive

Results for Cc1ccc2cccc(S(=O)(=O)Nc3ccc4c(c3)OCO4)c2n1 ?
M1 antag: inactive; DAT uptake mod: inactive; BAP1 inh: inactive; HEK293 NFkB inh: inactive; M1 agonist: inactive; D1 allo mod: inactive

What do the screens show for `COc1ccc(-c2cc(C(=O)N3CCN(C(c4ccccc4)c4ccccc4)CC3)no2)cc1`?
M1 antag: inactive; DAT uptake mod: inactive; HEK293 NFkB inh: inactive; M1 agonist: inactive; D1 allo mod: inactive

Results for Cc1ccccc1C(=O)Nc1cccc(NC(=O)c2cccc(Br)c2)c1 ?
BAP1 inh: inactive

Results for CCOC(=O)c1ccc2ncc(C(=O)OCC)c(NCCCN3CCOCC3)c2c1 ?
M1 antag: -4.62; DAT uptake mod: inactive; BAP1 inh: inactive; HEK293 NFkB inh: inactive; M1 agonist: inactive; D1 allo mod: inactive; M1 antag conf: 405; mGluR4 antag: inactive

What do the screens show for `COc1ccccc1CNC(=O)CS(=O)Cc1nc(-c2ccccc2C)oc1C` (centres undefined)?
M1 antag: -2.68; DAT uptake mod: inactive; BAP1 inh: inactive; HEK293 NFkB inh: inactive; M1 agonist: inactive; D1 allo mod: inactive; M1 antag conf: inactive; mGluR4 antag: inactive

How did COCCCn1c(=N)c(C(=O)NCC2CCCO2)cc2c(=O)n3ccccc3nc21 (centres undefined) do in these assays?
M1 antag: inactive; DAT uptake mod: inactive; HEK293 NFkB inh: inactive; M1 agonist: inactive; D1 allo mod: inactive

Results for CC(=O)Nc1ccc(Oc2cc(NC(=O)c3cc(-c4ccc(Cl)cc4)nc4ccccc34)cc([N+](=O)[O-])c2)cc1 ?
BAP1 inh: inactive

Results for Cc1ccccc1NC(=O)c1ccc(CN2CCc3ccccc3C2)cc1 ?
DAT uptake mod: inactive

What do the screens show for `COc1ccc(CCNC(=O)C(C)N2C(=O)c3ccccc3C2=O)cc1OC` (centres undefined)?
BAP1 inh: inactive

How did CCOC(=O)C1CCCN(CC(=O)Nc2c(C(=O)OC)[nH]c3ccccc23)C1 (centres undefined) do in these assays?
M1 antag: -5.75; DAT uptake mod: inactive; BAP1 inh: inactive; HEK293 NFkB inh: inactive; M1 agonist: inactive; D1 allo mod: inactive; M1 antag conf: 552; mGluR4 antag: inactive

How did O=C1CC(c2ccc(Cl)cc2)CC2=C1C(c1ccc(C(F)(F)F)cc1)Nc1ccccc1N2 (centres undefined) do in these assays?
BAP1 inh: inactive

How did COC(=O)c1ccc(CSc2nnnn2C)o1 do in these assays?
M1 antag: -3.14; DAT uptake mod: inactive; BAP1 inh: inactive; HEK293 NFkB inh: inactive; M1 agonist: inactive; D1 allo mod: inactive; M1 antag conf: 399; mGluR4 antag: inactive

Results for CC1(C)CC(=O)C(C=Nc2ccccc2C(=O)O)=C(O)C1 ?
M1 antag: inactive; DAT uptake mod: inactive; BAP1 inh: inactive; HEK293 NFkB inh: inactive; M1 agonist: inactive

Results for O=C1CC(c2ccc(Cl)c(Cl)c2)CC(O)=C1C=NCCN1CCNCC1 (centres undefined) ?
M1 antag: -13; DAT uptake mod: inactive; BAP1 inh: inactive; HEK293 NFkB inh: inactive; M1 agonist: inactive; D1 allo mod: inactive; M1 antag conf: 173; mGluR4 antag: inactive

How did Cn1c(SCc2nc3ccccc3n2CCO)nc2ccccc21 do in these assays?
M1 antag: -2.56; DAT uptake mod: inactive; BAP1 inh: inactive; HEK293 NFkB inh: inactive; M1 agonist: inactive; D1 allo mod: inactive; M1 antag conf: inactive; mGluR4 antag: inactive

What do the screens show for `CCCSc1nc(NCc2ccco2)c2c3c(sc2n1)COC(C)(C)C3`?
DAT uptake mod: inactive

What do the screens show for `O=C1CC(c2ccc(F)cc2)CC(O)=C1C=NCCN1CCNCC1` (centres undefined)?
DAT uptake mod: inactive

How did COc1cc(C2C(C(=O)OCCc3ccccc3)=C(C)NC3=C2C(=O)CCC3)cc(Cl)c1O (centres undefined) do in these assays?
BAP1 inh: inactive

What do the screens show for `O=C(Nc1ccc(S(=O)(=O)Nc2ccc(Cl)cc2)cc1)C1CCCO1` (centres undefined)?
M1 antag: -1.15; DAT uptake mod: inactive; BAP1 inh: inactive; HEK293 NFkB inh: inactive; M1 agonist: inactive; D1 allo mod: inactive; M1 antag conf: inactive; mGluR4 antag: inactive

Results for CC1CCN(c2nc(-c3ccccc3)c(C#N)c(=O)[nH]2)CC1 ?
M1 antag: inactive; DAT uptake mod: inactive; HEK293 NFkB inh: inactive; M1 agonist: inactive

What do the screens show for `c1ccc(N2CCN(c3ncnc4c3oc3ccccc34)CC2)cc1`?
M1 antag: inactive; BAP1 inh: inactive; HEK293 NFkB inh: inactive; M1 agonist: inactive; D1 allo mod: inactive

What do the screens show for `COc1ccccc1NC(=O)C(Cc1ccc([N+](=O)[O-])cc1)N1C(=O)c2ccccc2C1=O` (centres undefined)?
BAP1 inh: inactive

What do the screens show for `CC(C)COc1ccc(C(=O)CCN2CCCCC2)cc1`?
M1 antag: -6.98; DAT uptake mod: inactive; BAP1 inh: inactive; HEK293 NFkB inh: inactive; M1 agonist: inactive; D1 allo mod: inactive; M1 antag conf: 278; mGluR4 antag: inactive

How did Cc1cccc(C)c1Nc1nnc(SCc2cc([N+](=O)[O-])cc3c2OCOC3)s1 do in these assays?
DAT uptake mod: inactive

How did O=C(Nc1nc2c(Cl)cccc2s1)c1ccc(Br)o1 do in these assays?
M1 antag: inactive; DAT uptake mod: inactive; BAP1 inh: inactive; HEK293 NFkB inh: inactive; M1 agonist: inactive; D1 allo mod: inactive
